Assay results taken from paper PMC7394584 (OncoTargets and therapy, 2020).
One block for each molecule: values may come before it.

Key:
[1] = system: MHCC97-H cells' subcutaneous tumor; experiment: Nude mice subcutaneous tumor model; assay type: in vivo; conditions: oral; for Tumor Volumes IC50 Values, Solvent control / Tumor Weights IC50 Values, Solvent control / Tumor Volumes IC50 Values, Compound 4 / Tumor Weights IC50 Values, Compound 4: every 2 days, 30 days; for Tumor Volumes IC50 Values, Solvent control / Tumor Weights IC50 Values, Solvent control: agent alone; for Tumor Volumes IC50 Values, Compound 4 / Tumor Weights IC50 Values, Compound 4: agent combined with compound 4 (1 mg/kg)
Method in brief: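 MHCC97-H cells injected subcutaneously into 4–5-week-old nude mice. Dosing started 4–5 days later as oral liquids formulated with PEG and Tween 80, given orally every 2 days (15 doses over 30 days). Test compound at 1 mg/kg; sorafenib at 0.5 or 2 mg/kg. Tumours then excised. Volume = length × width²/2; weight measured on a balance. Inhibitory rates calculated from volume and weight.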

phospho-ERK = experiment: Western blot, phosphorylation of ERK; assay type: cell-based, human; conditions: MHCC97-H cells, 1 μmol/L
Method in brief: (§1)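 MHCC97-H cells (5 × 10^6 per 75T flask) pretreated 12 h with solvent, test compound or reference pathway inhibitors, each at 1 μmol/L, then incubated 24 h. RIPA lysates quantified by BCA; 40 μg protein run on 10–12% SDS-PAGE. Blocking in 5% skim milk/TBS-0.1% Tween-20; rabbit primary antibodies (1:1000, 4°C) against phospho-p70S6K Thr389, phospho-AKT Ser473/Thr308, phospho-ERK and total proteins; β-actin loading control.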

phospho-p70S6K (Thr389) = experiment: Western blot, phosphorylation of P70S6K1; assay type: cell-based, human; conditions: MHCC97-H cells; for phosphorylation of P70S6K1 (Western blot): 1 μmol/L
phospho-AKT = experiment: Western blot, phosphorylation of AKT; assay type: cell-based, human; conditions: MHCC97-H cells; for phosphorylation of AKT (Western blot): 1 μmol/L
Method in brief: as §1

MHCC97-H cells = experiment: MTT cell-survival examination; assay type: cell-based; conditions: compound 4 at 0.03 μmol/L (30 nmol/L)
Method in brief: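 MHCC97-H seeded at 5 × 10^3 cells/well in DMEM + 10% FBS, 37°C, 5% CO2, 24 h. MTT read at OD 490 nm; inhibition = (control − treated)/control × 100%; IC50 calculated from inhibitory rates.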

advanced HCC patients = experiment: Clinical outcome of sorafenib treatment by mTOR mRNA expression; assay type: in vivo, human; conditions: sorafenib-treated advanced HCC patients
[2] = stated in introduction, no reference given; cited from earlier work

Tumor Volumes IC50 Values, Solvent control [1]: 1.70 ± 0.54 mg/kg
Tumor Weights IC50 Values, Solvent control [1]: 1.60 ± 0.71 mg/kg
Tumor Volumes IC50 Values, Compound 4 [1]: 0.44 ± 0.23 mg/kg
Tumor Weights IC50 Values, Compound 4 [1]: 0.42 ± 0.07 mg/kg
SMILES: COc1cc2c(Oc3ccc4[nH]c(C)cc4c3F)ccnc2cc1OCC1(N)CC1 [Anlotinib]

Tumor Volumes IC50 Values, Solvent control [1]: 1.95 ± 0.55 mg/kg
Tumor Weights IC50 Values, Solvent control [1]: 1.65 ± 0.09 mg/kg
Tumor Volumes IC50 Values, Compound 4 [1]: 0.53 ± 0.20 mg/kg
Tumor Weights IC50 Values, Compound 4 [1]: 0.59 ± 0.07 mg/kg
SMILES: N#CC1(c2ccc(NC(=O)c3cccnc3NCc3ccncc3)cc2)CCCC1 [Apatinib]

SMILES: C[C@@H]1CCN(C(=O)CC#N)C[C@@H]1N(C)c1ncnc2[nH]ccc12 [CP690550]
ERK phosphorylation (Western blot) (phospho-ERK): does not affect
phosphorylation of P70S6K1 (Western blot) (phospho-p70S6K (Thr389)): does not affect
phosphorylation of AKT (Western blot) (phospho-AKT): does not affect

SMILES: CC(C)(C)OC(=O)Nc1ccc(-c2nc(N3CCOCC3)c3ncn(CCC4OCCO4)c3n2)cc1 [Compound 4, tert-butyl (4-(9-(2-(1,3-dioxolan-2-yl)ethyl)-6-morpholino-9H-purin-2-yl)phenyl)carbamate]
MHCC97-H cells' subcutaneous growth ([1]; compound 4 alone at 1 mg/kg): without significantly affecting
activation of mTOR in vivo ([1]; compound 4 at 1 mg/kg): significantly inhibited the activation of mTOR
ERK phosphorylation (Western blot) (phospho-ERK): did not show a significant inhibitory effect
inhibitory activity on mTORC1 (phospho-p70S6K1, Western blot) (phospho-p70S6K (Thr389)): definite inhibitory effect
phosphorylation of P70S6K1 (Western blot) (phospho-p70S6K (Thr389)): only inhibited the phosphorylation of P70S6K1
inhibition of activation of mTOR kinase (phosphorylation of P70S6K1) in cells (phospho-p70S6K (Thr389); compound 4 at 0.03 μmol/L (30 nmol/L)): significantly inhibited the activation of mTOR
inhibitory activity on mTORC2 (phospho-AKT SER473, Western blot) (phospho-AKT): weaker than that on mTORC1
phosphorylation of AKT (Western blot) (phospho-AKT): did not affect PI3K or AKT
cytotoxicity on MHCC97-H cells (MHCC97-H cells): no obvious cytotoxicity

SMILES: CC(C)(C)c1nc(-c2cccc(NS(=O)(=O)c3c(F)cccc3F)c2F)c(-c2ccnc(N)n2)s1 [GSK2118436]
ERK phosphorylation (Western blot) (phospho-ERK): significantly inhibited ERK phosphorylation

SMILES: O=c1cc(N2CCOCC2)oc2c(-c3ccccc3)cccc12 [LY294002]
phosphorylation of P70S6K1 (Western blot) (phospho-p70S6K (Thr389)): significantly inhibited
phosphorylation of AKT (Western blot) (phospho-AKT): significantly inhibited

Tumor Volumes IC50 Values, Solvent control [1]: 0.70 ± 0.25 mg/kg
Tumor Weights IC50 Values, Solvent control [1]: 0.78 ± 0.58 mg/kg
Tumor Volumes IC50 Values, Compound 4 [1]: 0.10 ± 0.05 mg/kg
Tumor Weights IC50 Values, Compound 4 [1]: 0.10 ± 0.01 mg/kg
SMILES: COc1cc2nccc(Oc3ccc(NC(=O)NC4CC4)c(Cl)c3)c2cc1C(N)=O [Lenvatinib]

Tumor Volumes IC50 Values, Solvent control [1]: 0.92 ± 0.48 mg/kg
Tumor Weights IC50 Values, Solvent control [1]: 1.22 ± 0.72 mg/kg
Tumor Volumes IC50 Values, Compound 4 [1]: 0.43 ± 0.10 mg/kg
Tumor Weights IC50 Values, Compound 4 [1]: 0.55 ± 0.10 mg/kg
SMILES: CNC(=O)c1cc(Oc2ccc(NC(=O)Nc3ccc(Cl)c(C(F)(F)F)c3)c(F)c2)ccn1 [Regorafenib]

SMILES: CNC(=O)c1cc(Oc2ccc(NC(=O)Nc3ccc(Cl)c(C(F)(F)F)c3)cc2)ccn1 [Sorafenib]
Tumor Volumes IC50 Values, Solvent control [1]: 1.30 ± 0.48 mg/kg
Tumor Weights IC50 Values, Solvent control [1]: 1.57 ± 0.41 mg/kg
Tumor Volumes IC50 Values, Compound 4 [1]: 0.17 ± 0.03 mg/kg
Tumor Weights IC50 Values, Compound 4 [1]: 0.15 ± 0.04 mg/kg
OS (overall survival), median (advanced HCC patients; mTOR mRNA High (n = 40)): 10.0 M
TTP (time to progress), median (advanced HCC patients; mTOR mRNA High (n = 40)): 8.0 M
OS (overall survival), median (advanced HCC patients; mTOR mRNA Low (n = 12)): 16.0 M
TTP (time to progress), median (advanced HCC patients; mTOR mRNA Low (n = 12)): 12.0 M

SMILES: CO[C@H]1C[C@@H]2CC[C@@H](C)[C@@](O)(O2)C(=O)C(=O)N2CCCC[C@H]2C(=O)O[C@H]([C@H](C)C[C@@H]2CC[C@@H](OCCO)[C@H](OC)C2)CC(=O)[C@H](C)/C=C(\C)[C@@H](O)[C@@H](OC)C(=O)[C@H](C)C[C@H](C)/C=C/C=C/C=C/1C [everolimus]
logP [2]: > 6

SMILES: CO[C@H]1C[C@@H]2CC[C@@H](C)[C@@](O)(O2)C(=O)C(=O)N2CCCC[C@H]2C(=O)O[C@H]([C@H](C)C[C@@H]2CC[C@@H](O)[C@H](OC)C2)CC(=O)[C@H](C)/C=C(\C)[C@@H](O)[C@@H](OC)C(=O)[C@H](C)C[C@H](C)/C=C/C=C/C=C/1C [rapamycin]
logP [2]: > 6
